The record followed here is ChEMBL document CHEMBL5149972, “Novel Antimalarial Tetrazoles and Amides Active against the Hemoglobin Degradation Pathway in Plasmodium falciparum” (J Med Chem, 2021).

In data set [1] the test system is Plasmodium falciparum. Kind of data set: Antiplasmodial activity against drug resistant Plasmodium falciparum Dd2 infected in human RBC assessed as parasite growth inhibition incubated for 72 hrs by SYBR Green dye based fluorescence assay. The note with it: Plasmodium falciparum, Dd2, Erythrocyte, 72 h. Type of data set: functional, organism-based. The method in brief: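 Blood-stage cultures at 2% hematocrit, human O+ RBCs, RPMI 1640 + 25 mM HEPES, 0.5% Albumax-I, 23 mM bicarbonate, 92 μM hypoxanthine. Start at 0.5% parasitemia; 72 h at 37°C, 5% CO₂; freeze-thaw, then SYBR Green in saponin/Triton lysis buffer, 4 h RT dark; fluorescence ex 485/em 535 nm. 10-point curves, technical duplicates or triplicates, final 0.5% DMSO; four-parameter fit gives EC₅₀; mean ± std dev of biological replicates.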

The nature of data set [2]: Kinetic solubility of compound in PBS at pH 2 by HPLC analysis. Type of data set: physicochemical. To be noted: read-out: Kinetic_solubility.
The next data set deals with Plasmodium berghei. Kind of data set: Antiplasmodial activity against liver stage Plasmodium berghei ANKA expressing GFP-Luc-SMCO infected in human HepG2-A16-CD81EGFP cells assessed as reduction in liver-stage development of luciferase-expressing parasite by luciferase reporter gene based bioluminescence assay. Type of data set: functional, organism-based. The gist of the method:
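Pb-Luc (P. berghei ANKA-GFP-Luc-SMCON) sporozoites infect HepG2-A16-CD81EGFP cells in phenol red-free DMEM with 5% FBS, glutamine, penicillin/streptomycin; compounds scored for blocking liver-stage development by luciferase signal.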
A general note: A reporter such as luciferase makes a cellular process visible.

The test system of data set [3] is Plasmodium falciparum. Briefly: Antiplasmodial activity against Plasmodium falciparum mature stage V gametocyte assessed as inhibition of male gametocyte formation by luciferase reporter assay. The format is functional, organism-based.
For data set [4], the system named is Plasmodium falciparum. Kind of data set: Antiplasmodial activity against chloroquine and pyrimethamine resistant Plasmodium falciparum K1 infected in human RBC assessed as parasite growth inhibition incubated for 72 hrs by SYBR Green dye based fluorescence assay. Type of data set: functional, organism-based. The note with it: K1, Erythrocyte.
The subject of data set [5] is Plasmodium falciparum. Kind of data set: Antiplasmodial activity against chloroquine, atovaquone and pyrimethamine resistant Plasmodium falciparum TM90C2B infected in human RBC assessed as parasite growth inhibition incubated for 72 hrs by SYBR Green dye based fluorescence assay. Type of data set: functional, organism-based. The note with it: Erythrocyte.
Data set [6] deals with Plasmodium falciparum. Briefly: Antiplasmodial activity against chloroquine resistant Plasmodium falciparum Dd2-Dd2 mutant replaced with recombinant Dd2 sequence at endogenous pfcrt Dd2 locus infected in human RBC assessed as parasite growth inhibition incubated for 72 hrs by SYBR Green dye based fluorescence assay. Type of data set: functional, organism-based. To be noted: Erythrocyte. The gist of the method:
(§1)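 Gene-edited Dd2 lines with the endogenous pfcrt locus replaced by zinc-finger nuclease editing. Concentration-response curves run with technical duplicates at each concentration; values are the average of two biological replicates, with std dev given where more replicates were collected.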

For data set [7], the system named is Plasmodium falciparum. Kind of data set: Antiplasmodial activity against chloroquine and piperaquine resistant Plasmodium falciparum Dd2-M343L mutant replaced with endogenous pfcrt locus with the recombinant Dd2 sequence and the PPQ resistance-conferring M343L at endogenous pfcrt Dd2 locus infected in human RBC assessed as parasite growth inhibition incubated for 72 hrs by SYBR Green dye based fluorescence assay. Type of data set: functional, organism-based. The note with it: Erythrocyte. The method in brief:
as §1

Data set [8] relates to Plasmodium falciparum. Briefly: Antiplasmodial activity against lab-derived […] resistant Plasmodium falciparum Dd2-PfeEF2 mutant infected in human RBC assessed as parasite growth inhibition incubated for 72 hrs by SYBR Green dye based fluorescence assay. Type of data set: functional, organism-based. The note with it: Erythrocyte.
The test system of data set [9] is Plasmodium falciparum. Kind of data set: Antiplasmodial activity against lab-derived DSM265 resistant Plasmodium falciparum Dd2-PfDHODH mutant infected in human RBC assessed as parasite growth inhibition incubated for 72 hrs by SYBR Green dye based fluorescence assay. The note with it: Erythrocyte. Type of data set: functional, organism-based.
Data set [10] relates to Plasmodium falciparum. Kind of data set: Antiplasmodial activity against lab-derived KAF156 resistant Plasmodium falciparum Dd2-Pfcarl mutant infected in human RBC assessed as parasite growth inhibition incubated for 72 hrs by SYBR Green dye based fluorescence assay. The format is functional, organism-based. To be noted: Erythrocyte.
The subject of data set [11] is Plasmodium falciparum. Kind of data set: Antiplasmodial activity against Rac-N-(Pyridin-3-yl(1-(o-tolyl)-1H-tetrazol-5-yl)methyl)-N-(3-(trifluoromethyl)benzyl)Cyclopropanamine resistant Plasmodium falciparum 3D7 clone F1-C1 ring-stage parasite assessed as parasite growth inhibition incubated for 72 hrs by SYBR Green and MitoTracker Deep Red FM dye based flow cytometry. The format is functional, organism-based. The gist of the method: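 Clonal 3D7-A10 lines recovered after single-step selection; ring stages at 0.2% parasitemia, 1% hematocrit in RPMI-1640 with 0.5% Albumax. 72 h exposure to a 10-point 2-fold dilution series in duplicate with DMSO controls, final DMSO <0.5%. Survival read by flow cytometry, SYBR Green as nuclear stain and MitoTracker Deep Red FM as vital dye. EC₅₀ and EC₉₀ reported with fold shift relative to parental 3D7-A10.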
Background: In flow cytometry, cells or beads pass a laser one at a time.

Converted amounts (≈) assume the structure as drawn. Some results are limits rather than exact numbers.

The EC50 is the midpoint of the concentration-response curve. Usually EC90 stands for the concentration needed for an effect of 90%.

Regarding `Cc1ccccc1-n1nnnc1C(c1cccnc1)N(Cc1cccc(C(F)(F)F)c1)C1CC1` (racemic), the EC50 in the data set on Plasmodium falciparum [1] was 0.54 µM; in the data set on Plasmodium berghei it was 7.3 µM; in the data set on Plasmodium falciparum [3], greater than 25 µM; in the data set with Plasmodium falciparum [4], 0.36 µM; in the data set with Plasmodium falciparum [5], 0.46 µM; in the data set on Plasmodium falciparum [6], 0.45 µM. Also, the EC50 amounted to 38 µM in the data set with Plasmodium falciparum [7]; 0.92 µM in the data set with Plasmodium falciparum [8]; 0.8 µM with Plasmodium falciparum [9]; 0.65 µM with Plasmodium falciparum [10]; 0.54 µM in the data set with Plasmodium falciparum [11] (3D7 clone F1-C1, 72 h). Also, the solubility kinetic in data set [2] amounted to 0.012 mg/mL (≈ 25.8 µM). Moreover, the EC90 in the data set on Plasmodium falciparum [11] (3D7 clone F1-C1, time 72 hrs) was 1 µM.
